# Experimental data: ChEMBL document CHEMBL1152759, “Design, synthesis, and biological evaluation of novel quinoline derivatives as HIV-1 Tat-TAR interaction inhibitors” (Bioorg Med Chem, 2009)
# Key:
# [1] = Selectivity index, ratio of TC50 for human CEM cells to EC50 for SIV in human CEM cells
# [2] = tested on: Simian immunodeficiency virus; assay: Antiviral activity against SIV in human CEM cells assessed as protection against virus-induced cytopathogenicity; format: functional, organism-based; details: CCRF-CEM
# Procedure, shortened: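 SIV syncytium assay: CEM174 cells at 2 × 10^5 cells/ml infected with 100 TCID50 SIV per well, given dilutions of compound; 5 days at 37 °C, 5% CO2, humidified air. Giant (syncytium) cell formation scored microscopically. EC50 = concentration protecting cells from SIV cytopathogenicity by 50%.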
# [3] = Cytotoxicity against human CEM cells; format: cell-based; details: CEM (CCRF-CEM) cells, read-out: TC50 (the source's name)
# Procedure, shortened: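 Uninfected CEM cells exposed to compound dilutions; TC50 is the concentration giving 50% inhibition of cell proliferation.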
# Nucleic Acid = assay: Inhibition of HIV1 Tat-TAR RNA interaction-mediated transactivation in human 293T cells assessed as CAT gene expression at 30 uM after 24 hrs by ELISA; values are per cent of control; details: Human immunodeficiency virus 1
Compound,EC50 [2] [µM],Ratio [1],CC50 [3] [µM],"level, % of control (Nucleic Acid) [%]"
O=C(NCCCO)c1cnc2ccccc2c1Cl,6.6,>15,> 100,–
COC(=O)[C@H](C)NC(=O)c1cnc2ccccc2c1Cl,5.7,14,81.3,–
O=C(NCCO)c1c[nH]c2ccccc2c1=O,3.7,>27,> 100,–
COC(=O)CNC(=O)c1cnc2ccccc2c1Cl,5.4,>18,> 100,79
O=C(N[C@H](CO)Cc1ccccc1)c1cnc2ccccc2c1Cl,4,>25,> 100,–
COC(=O)[C@H](CO)NC(=O)c1cnc2ccccc2c1Cl,1.1,>90,> 100,59.6
COC(=O)[C@H](CO)NC(=O)c1cnc2cc(Cl)ccc2c1Cl,8.2,>12,> 100,–
COC(=O)[C@H](CO)NC(=O)c1cnc2ccc(F)cc2c1Cl,5.8,>17,> 100,–
COC(=O)C[C@H](NC(=O)c1cnc2ccccc2c1Cl)C(=O)OC,–,–,–,58.7
O=C(NCCO)c1c[nH]c2ccc(Oc3ccccc3)cc2c1=O,4.9,>20,> 100,–
COC(=O)[C@H](CC(C)C)NC(=O)c1cnc2ccccc2c1Cl,9.4,5.2,49.1,–
COC(=O)[C@@H](NC(=O)c1cnc2ccccc2c1Cl)C(C)C,5.6,3.1,17.6,–
CCOC(=O)[C@H](CO)NC(=O)c1cnc2ccccc2c1Cl,4.7,>21,> 100,–
COC(=O)[C@H](Cc1c[nH]c2ccccc12)NC(=O)c1cnc2ccccc2c1Cl,10,>19,> 100,–
COC(=O)[C@H](CO)NC(=O)c1cnc2cc(C)ccc2c1Cl,4.7,13,59.6,53.3
COC(=O)[C@H](CO)NC(=O)c1cnc2c(Cl)cccc2c1Cl,6.7,>15,> 100,–
COC(=O)[C@H](CO)NC(=O)c1cnc2ccc(C)cc2c1Cl,11.6,>8.6,> 100,–
O=C(NCCO)c1cn(Cc2ccccc2)c2ccccc2c1=O,6,>16,> 100,63.9
O=C(NCCO)c1cn(Cc2ccc(F)cc2)c2ccccc2c1=O,6.9,>14,> 100,–
CC(C)C[C@@H](CO)NC(=O)c1cnc2ccccc2c1Cl,7.9,>12,> 100,71.9
O=C(NCCO)c1c[nH]c2ccc(Cl)cc2c1=O,5.1,>19,> 100,–
COC(=O)[C@H](CSC)NC(=O)c1cnc2ccccc2c1Cl,2.9,22,68.4,–

# More lines, in order of falling EC50 [2], values ahead:
EC50 [2] [µM],Compound,Ratio [1],CC50 [3] [µM],"level, % of control (Nucleic Acid) [%]"
13,COC(=O)[C@@H](NC(=O)c1cnc2cc(C)ccc2c1Cl)[C@@H](C)O,>14,> 100,92.7
12,COC(=O)[C@H](CO)NC(=O)c1cnc2ccc(Cl)cc2c1Cl,>8.3,> 100,–
8.8,COC(=O)[C@H](CO)NC(=O)c1cnc2c(F)cc(F)cc2c1Cl,>11,> 100,–
8.7,Cn1cc(C(=O)NCCO)c(=O)c2ccccc21,>11,> 100,44.2
7.9,COC(=O)[C@H](Cc1ccccc1)NC(=O)c1cnc2ccccc2c1Cl,>13,> 100,–
7.3,O=C(NCCO)c1cn(CCO)c2ccccc2c1=O,>13,> 100,–
7,COC(=O)[C@@H](NC(=O)c1cnc2ccccc2c1Cl)[C@@H](C)O,>14,> 100,82.4
7,C[C@@H](CO)NC(=O)c1cnc2ccccc2c1Cl,>14,> 100,–
2.8,COC(=O)[C@H](CO)NC(=O)c1cnc2c(C)cccc2c1Cl,>36,> 100,–
2.7,O=C(NCCO)c1cnc2ccccc2c1Cl,>37,> 100,–
1.3,CC[C@H](C)[C@H](NC(=O)c1cnc2ccccc2c1Cl)C(=O)OC,17,23.3,–
